# Data from ChEMBL document CHEMBL2407039 (Eur J Med Chem, 2013).
# Activity calls are given as the source filed them. The rule behind the calls is not given here.
# Legend:
# [1] = target: DNA topoisomerase 2-alpha (Homo sapiens) (UniProt P11388); assay: Inhibition of human topoisomerase 2 alpha-mediated decatenation of kinetoplast DNA at 100 uM after 30 mins by agarose gel electrophoresis in presence of ATP relative to control
# How it was run: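 ATP-dependent decatenation of 0.1 µg kinetoplast DNA by 1 unit of human topo IIα. Incubated 30 min at 37 °C in 50 mM Tris-HCl pH 8.0, 150 mM NaCl, 10 mM MgCl2, 2 mM ATP, 0.5 mM DTT. Gel images quantified by densitometry.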
# HL-60 = assay: Cytotoxicity against human HL60 cells after 72 hrs by MTT assay; assay type: functional, cell-based; conditions: HL-60, 72 h
# How it was run: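 HL60 cells were treated with increasing compound concentrations for 72 h. MTT was then added for 4 h. Cells were lysed overnight at 37 °C in 10% SDS–5% isobutanol–12 mM HCl and read at 570 nm. Inhibition taken relative to control. IC50 by the Logit method; triplicate experiments.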
# [2] = Cytotoxicity against human GES-1 cells after 72 hrs by sulforhodamine B assay; assay type: cell-based; conditions: GES1, 72 h
# How it was run: (§1)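 Cells seeded and cultured overnight, then treated with increasing compound concentrations for 72 h. Fixed with 10% TCA, stained with sulforhodamine B, dye dissolved in 10 mM Tris-HCl, read at 515 nm. Inhibition taken relative to untreated control. IC50 by the Logit method; triplicate experiments.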
# [3] = target: Vascular endothelial growth factor receptor 2 (Homo sapiens, UniProt P35968); assay: Inhibition of KDR (unknown origin) using poly (Glu, Tyr)4:1 as substrate by ELISA
# A549 = assay: Cytotoxicity against human A549 cells after 72 hrs by sulforhodamine B assay; assay type: functional, cell-based; conditions: A549, 72 h; how it was run: as §1
# [4] = target: T1, Fibroblast growth factor receptor 1 (Homo sapiens, UniProt P11362); assay: Inhibition of FGFR1 (unknown origin) using poly (Glu, Tyr)4:1 as substrate by ELISA
# Target sequence in this assay (P11362 whole entry): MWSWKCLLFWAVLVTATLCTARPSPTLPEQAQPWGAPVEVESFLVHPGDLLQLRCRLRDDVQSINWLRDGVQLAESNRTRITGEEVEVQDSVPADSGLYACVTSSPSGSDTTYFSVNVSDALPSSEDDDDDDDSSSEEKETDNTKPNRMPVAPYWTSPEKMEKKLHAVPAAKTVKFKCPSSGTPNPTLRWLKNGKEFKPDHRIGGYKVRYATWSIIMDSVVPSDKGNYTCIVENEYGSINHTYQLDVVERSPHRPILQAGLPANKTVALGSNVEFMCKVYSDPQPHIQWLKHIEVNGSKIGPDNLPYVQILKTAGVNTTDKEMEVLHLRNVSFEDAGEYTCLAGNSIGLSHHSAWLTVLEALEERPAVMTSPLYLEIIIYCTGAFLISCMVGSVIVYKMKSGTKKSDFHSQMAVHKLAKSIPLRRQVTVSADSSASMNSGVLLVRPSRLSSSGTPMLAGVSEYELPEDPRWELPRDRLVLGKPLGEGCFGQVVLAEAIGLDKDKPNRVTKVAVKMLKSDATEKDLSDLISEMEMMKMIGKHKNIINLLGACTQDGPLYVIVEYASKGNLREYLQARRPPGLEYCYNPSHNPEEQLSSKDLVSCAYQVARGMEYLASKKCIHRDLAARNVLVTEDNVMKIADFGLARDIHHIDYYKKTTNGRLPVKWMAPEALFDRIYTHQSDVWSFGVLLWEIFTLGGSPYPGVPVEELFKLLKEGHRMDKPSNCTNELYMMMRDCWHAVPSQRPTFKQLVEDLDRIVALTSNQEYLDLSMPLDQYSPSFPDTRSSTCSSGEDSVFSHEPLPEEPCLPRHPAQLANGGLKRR
# [5] = target: Platelet-derived growth factor receptor alpha (Homo sapiens, UniProt P16234); assay: Inhibition of PDGFRalpha (unknown origin) using poly (Glu, Tyr)4:1 as substrate by ELISA
# How it was run: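 ELISA on wells precoated with 2.5 µg/well poly(Glu,Tyr) 4:1. Reaction buffer was 50 mM HEPES pH 7.4, 20 mM MgCl2, 0.1 mM Na3VO4, 1 mM DTT, with 10 µM ATP; the reaction was started by adding kinase and run 1 h at 37 °C. Phosphotyrosine detected with PY99 and HRP anti-mouse IgG, o-phenylenediamine development, read at 490 nm.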
# MDA-MB-231 = assay: Cytotoxicity against human MDA-MB-231 cells after 72 hrs by sulforhodamine B assay; assay type: functional, cell-based; conditions: MDA-MB-231, 72 h; how it was run: as §1
# DNA [6] = assay: Binding affinity to calf thymus DNA assessed as intercalation at 20 uM after 2 hrs by circular dichroism spectrophotometry; assay type: nucleic-acid assay; conditions: Bos taurus
# How it was run: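 Calf thymus DNA (100 µM) was incubated with compound (20 µM) in Tris-HCl buffer for 2 h at 25 °C. CD spectra were then analysed over 230–300 nm.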
# [7] = target: Platelet-derived growth factor receptor beta (Homo sapiens, UniProt P09619); assay: Inhibition of PDGFRbeta (unknown origin) using poly (Glu, Tyr)4:1 as substrate by ELISA
# [8] = Cytotoxicity against human LO2 cells after 72 hrs by sulforhodamine B assay; assay type: cell-based; conditions: L02, 72 h; how it was run: as §1
# [9] = Solubility of the compound in PBS buffer at PH 7.4 after 24 hrs by UV-Visible spectrophotometry; assay type: physicochemical
# DNA [10] = assay: Binding affinity to calf thymus DNA assessed as intercalation after 1 hr by fluorescence spectrophotometric analysis; assay type: nucleic-acid assay; conditions: Bos taurus
# How it was run: (§2)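 Fluorescence spectra were recorded at 25 °C. Compound was present at 10 µM with calf thymus DNA at 0–80 µM, in 20 mM Tris-HCl (pH 7.5) containing 1% DMSO.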
# DNA [11] = assay: Binding affinity to calf thymus DNA assessed as intercalation at 10 uM after 1 hr by fluorescence spectrophotometry; assay type: nucleic-acid assay; conditions: Bos taurus; how it was run: as §2
# [12] = target: T1, Fibroblast growth factor receptor 1; assay: Inhibition of FGFR1 in human HMEC1 cells assessed as reduction of bFGF-induced Erk1/2 phosphorylation at Thr 202/204 at 1.25 to 2.5 uM incubated for 10 hrs prior to bFGF challenge measured after 10 mins by Western blotting analysis; assay type: cell-based
# How it was run: (§3)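 HMEC-1 cells were plated at 3 × 10⁵ cells/well and serum-starved 24 h. Cells were exposed to compound (10 h per the results text; methods state 12 h), then stimulated with 50 ng/mL bFGF for 10 min at 37 °C. Whole-cell lysates were run on 10% SDS-PAGE and blotted with antibodies to phospho-FGFR1, phospho-Erk and phospho-AKT, with GAPDH as loading control.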
# Target sequence in this assay (P11362 22-822 limits assumed): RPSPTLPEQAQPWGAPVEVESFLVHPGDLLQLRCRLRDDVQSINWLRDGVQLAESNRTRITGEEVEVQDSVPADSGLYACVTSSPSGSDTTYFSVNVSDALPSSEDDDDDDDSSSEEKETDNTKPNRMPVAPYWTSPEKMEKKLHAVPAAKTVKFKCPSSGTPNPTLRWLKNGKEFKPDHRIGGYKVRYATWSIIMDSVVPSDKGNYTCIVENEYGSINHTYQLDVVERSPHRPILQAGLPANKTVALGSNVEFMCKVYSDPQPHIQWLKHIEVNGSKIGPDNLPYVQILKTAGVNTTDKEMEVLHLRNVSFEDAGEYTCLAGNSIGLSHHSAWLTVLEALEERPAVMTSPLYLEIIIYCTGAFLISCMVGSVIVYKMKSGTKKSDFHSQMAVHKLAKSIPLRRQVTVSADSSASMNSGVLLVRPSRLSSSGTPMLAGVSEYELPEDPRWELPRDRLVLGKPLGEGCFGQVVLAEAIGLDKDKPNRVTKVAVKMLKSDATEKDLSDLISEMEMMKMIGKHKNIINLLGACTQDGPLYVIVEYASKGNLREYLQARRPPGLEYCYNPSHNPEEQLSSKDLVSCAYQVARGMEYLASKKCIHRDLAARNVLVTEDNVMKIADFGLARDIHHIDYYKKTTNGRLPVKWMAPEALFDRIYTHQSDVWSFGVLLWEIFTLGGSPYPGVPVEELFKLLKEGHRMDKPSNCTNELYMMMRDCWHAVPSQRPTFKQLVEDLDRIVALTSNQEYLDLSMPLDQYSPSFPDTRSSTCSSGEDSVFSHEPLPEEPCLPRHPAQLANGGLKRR
# [13] = Antimigratory activity against human HMEC1 cells at 10 uM after 6 hrs by transwell Boyden chamber assay relative to control; assay type: functional; conditions: HMEC-1, 6 h
# How it was run: (§4)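 HMEC-1 suspension (5 × 10⁵ cells/mL) with compound or control was placed in the upper compartment of a transwell Boyden chamber. The lower compartment held MCDB131 with 20% FBS plus the same compound concentration. After 6 h at 37 °C, migrated cells were quantified by absorbance. Inhibition = [1 − (A compound − A blank)/(A control − A blank)] × 100%; mean ± SD, n = 3.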
# [14] = Antiangiogenic activity in human HMEC1 cells assessed as inhibition of serum-stimulated tube formation at 5 uM after 8 hrs by matrigel assay relative to control; assay type: functional; conditions: HMEC-1, 8 h
# How it was run: (§5)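 Matrigel was set in 96-well plates (37 °C, 1 h) and seeded with HMEC-1 at 1 × 10⁵ cells/mL. Cells were cultured 8 h at 37 °C in MCDB131 with 20% FBS containing compound or control. Tubes were counted in five random fields by phase-contrast microscopy. Inhibition = [1 − tubes compound/tubes control] × 100%; mean ± SD, n = 3.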
# HMEC-1 [15] = assay: Antimigratory activity against human HMEC1 cells after 6 hrs by transwell Boyden chamber assay; assay type: functional, cell-based; how it was run: as §4
# [16] = Antiangiogenic activity in human HMEC1 cells assessed as growth inhibition at 20 uM after 72 hrs by SRB assay; assay type: functional; conditions: HMEC-1, 72 h, read-out: GI
# How it was run: (§6)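 HMEC-1 cells seeded and cultured overnight, then exposed to graded compound concentrations for 72 h. Cells were fixed with 10% trichloroacetic acid and stained with sulforhodamine B. Dye was dissolved in 10 mM Tris-HCl and read at 515 nm. Inhibition = (1 − A515 treated/A515 control) × 100%.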
# HMEC-1 [17] = assay: Antiangiogenic activity in human HMEC1 cells assessed as inhibition of serum-stimulated tube formation after 8 hrs by matrigel assay; assay type: functional, cell-based; how it was run: as §5
# [18] = Antimigratory activity against human HMEC1 cells at 5 uM after 6 hrs by transwell Boyden chamber assay relative to control; assay type: functional; conditions: HMEC-1, 6 h; how it was run: as §4
# [19] = Antiangiogenic activity in human HMEC1 cells assessed as growth inhibition at 40 uM after 72 hrs by SRB assay; assay type: functional; conditions: HMEC-1, 72 h, read-out: GI; how it was run: as §6
# [20] = target: T1, Fibroblast growth factor receptor 1; assay: Inhibition of FGFR1 in human HMEC1 cells assessed as reduction of bFGF-induced AKT phosphorylation at Ser 473 at 1.25 to 5 uM incubated for 10 hrs prior to bFGF challenge measured after 10 mins by Western blotting analysis; assay type: cell-based; how it was run: as §3
# Target sequence in this assay (P11362 22-822 limits assumed): as above
# HMEC-1 [21] = assay: Antiangiogenic activity in human HMEC1 cells assessed as growth inhibition at <= 10 uM after 72 hrs by SRB assay; assay type: functional, cell-based; how it was run: as §6
# [22] = Antiangiogenic activity in human HMEC1 cells assessed as inhibition of serum-stimulated tube formation at 10 uM after 8 hrs by matrigel assay relative to control; assay type: functional; conditions: HMEC-1, 8 h; how it was run: as §5
# [23] = target: T1, Fibroblast growth factor receptor 1; assay: Inhibition of FGFR1 in human HMEC1 cells assessed as inhibition of bFGF-induced FGFR1 phosphorylation at Tyr 653/654 incubated for 10 hrs prior to bFGF challenge measured after 10 mins by Western blotting analysis; assay type: cell-based; how it was run: as §3
# Target sequence in this assay (P11362 22-822 limits assumed): as above
# HMEC-1 [24] = assay: Antiangiogenic activity in human HMEC1 cells assessed as growth inhibition after 72 hrs by SRB assay; assay type: functional, cell-based; how it was run: as §6
# [25] = target: T1, Fibroblast growth factor receptor 1; assay: Inhibition of FGFR1 in human HMEC1 cells assessed as reduction of bFGF-induced FGFR1 phosphorylation at Tyr 653/654 at 1.25 to 2.5 uM incubated for 10 hrs prior to bFGF challenge measured after 10 mins by Western blotting analysis; assay type: cell-based; how it was run: as §3
# Target sequence in this assay (P11362 22-822 limits assumed): as above
# Chain of Vascular endothelial growth factor receptor 2 (P35968 whole entry): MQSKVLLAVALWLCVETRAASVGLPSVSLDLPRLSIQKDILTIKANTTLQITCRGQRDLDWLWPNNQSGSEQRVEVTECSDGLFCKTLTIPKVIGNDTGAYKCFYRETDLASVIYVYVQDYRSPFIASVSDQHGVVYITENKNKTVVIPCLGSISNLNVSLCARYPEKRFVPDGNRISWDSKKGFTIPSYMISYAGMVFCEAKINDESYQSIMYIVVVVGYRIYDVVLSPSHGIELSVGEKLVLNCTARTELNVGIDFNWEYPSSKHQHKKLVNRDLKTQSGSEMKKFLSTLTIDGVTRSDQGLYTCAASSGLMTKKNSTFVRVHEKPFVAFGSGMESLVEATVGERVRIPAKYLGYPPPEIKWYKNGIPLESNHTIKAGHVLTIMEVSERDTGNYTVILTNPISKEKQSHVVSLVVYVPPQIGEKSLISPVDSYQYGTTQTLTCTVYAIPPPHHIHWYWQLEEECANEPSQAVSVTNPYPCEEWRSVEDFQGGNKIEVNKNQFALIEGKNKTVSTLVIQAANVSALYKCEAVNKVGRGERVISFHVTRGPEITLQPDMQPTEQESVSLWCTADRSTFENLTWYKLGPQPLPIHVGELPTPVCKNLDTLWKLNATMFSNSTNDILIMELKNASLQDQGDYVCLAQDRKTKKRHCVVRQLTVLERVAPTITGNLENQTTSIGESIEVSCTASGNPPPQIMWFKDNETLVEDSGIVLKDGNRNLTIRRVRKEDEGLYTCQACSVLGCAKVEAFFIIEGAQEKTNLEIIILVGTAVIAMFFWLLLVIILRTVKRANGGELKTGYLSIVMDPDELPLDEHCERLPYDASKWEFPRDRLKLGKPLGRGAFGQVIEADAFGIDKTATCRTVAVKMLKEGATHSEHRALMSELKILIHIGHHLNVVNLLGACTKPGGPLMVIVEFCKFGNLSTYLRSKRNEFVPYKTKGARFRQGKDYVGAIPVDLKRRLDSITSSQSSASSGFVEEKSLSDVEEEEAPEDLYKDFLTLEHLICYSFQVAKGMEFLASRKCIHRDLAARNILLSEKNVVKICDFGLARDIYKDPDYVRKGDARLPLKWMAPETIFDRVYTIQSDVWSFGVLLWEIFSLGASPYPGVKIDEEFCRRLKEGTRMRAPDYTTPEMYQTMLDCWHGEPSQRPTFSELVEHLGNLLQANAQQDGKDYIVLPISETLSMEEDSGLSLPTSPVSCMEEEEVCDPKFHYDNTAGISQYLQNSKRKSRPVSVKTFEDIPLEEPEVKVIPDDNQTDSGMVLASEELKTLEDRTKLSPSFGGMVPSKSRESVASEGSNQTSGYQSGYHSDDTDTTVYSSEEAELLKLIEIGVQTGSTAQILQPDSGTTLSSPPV
# Chain of Platelet-derived growth factor receptor beta (P09619 whole entry): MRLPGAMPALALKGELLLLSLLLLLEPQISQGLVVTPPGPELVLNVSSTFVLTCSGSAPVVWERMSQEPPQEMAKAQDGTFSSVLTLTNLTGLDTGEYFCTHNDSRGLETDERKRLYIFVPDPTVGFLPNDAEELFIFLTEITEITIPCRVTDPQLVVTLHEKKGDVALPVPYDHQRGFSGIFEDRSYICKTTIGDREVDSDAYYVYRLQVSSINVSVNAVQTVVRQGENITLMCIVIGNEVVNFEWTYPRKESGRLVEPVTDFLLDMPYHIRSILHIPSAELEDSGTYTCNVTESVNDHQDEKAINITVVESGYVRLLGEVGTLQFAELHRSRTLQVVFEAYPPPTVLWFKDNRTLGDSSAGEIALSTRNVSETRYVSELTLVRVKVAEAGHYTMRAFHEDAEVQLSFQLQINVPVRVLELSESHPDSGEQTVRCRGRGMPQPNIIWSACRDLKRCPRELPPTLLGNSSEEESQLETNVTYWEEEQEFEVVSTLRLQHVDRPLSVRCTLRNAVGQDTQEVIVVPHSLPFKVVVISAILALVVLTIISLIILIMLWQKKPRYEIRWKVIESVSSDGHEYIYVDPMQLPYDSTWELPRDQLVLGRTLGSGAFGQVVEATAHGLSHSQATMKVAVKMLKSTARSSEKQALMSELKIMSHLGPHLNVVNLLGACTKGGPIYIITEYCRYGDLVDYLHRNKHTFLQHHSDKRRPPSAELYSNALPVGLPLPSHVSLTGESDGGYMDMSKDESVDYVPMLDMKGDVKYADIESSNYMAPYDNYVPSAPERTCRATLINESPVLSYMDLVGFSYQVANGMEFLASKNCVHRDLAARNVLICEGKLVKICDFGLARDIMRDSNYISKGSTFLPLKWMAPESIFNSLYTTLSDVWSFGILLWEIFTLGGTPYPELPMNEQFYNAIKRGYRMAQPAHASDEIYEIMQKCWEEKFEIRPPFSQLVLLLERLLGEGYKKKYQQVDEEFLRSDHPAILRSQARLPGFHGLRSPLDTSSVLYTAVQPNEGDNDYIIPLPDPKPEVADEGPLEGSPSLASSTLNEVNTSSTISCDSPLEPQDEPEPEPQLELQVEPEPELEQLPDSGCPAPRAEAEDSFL
Structure (SMILES),inhibition [1],IC50 (HL-60),IC50 [2],IC50 [3],IC50 (A549),IC50 [4],IC50 [5],IC50 (MDA-MB-231),Activity (DNA [6]),IC50 [7],IC50 [8],solubility at 24 h [9],Activity (DNA [11]),other results
CCCCCCN1C(=O)c2cccc3c(NCCNCCN(C)C)ccc(c23)C1=O,94.3%,1.5 µM,46 µM,> 100 µM,9.8 µM,> 100 µM,> 100 µM,6.1 µM,inactive,> 100 µM,> 50 µM,430 µM,–,–
CN(C)CCN1C(=O)c2cccc3cc(N)cc(c23)C1=O [AMONAFIDE],97.5%,0.9 µM,21.6 µM,–,3.2 µM,–,–,4.4 µM,–,–,13.8 µM,–,inactive,Kb (DNA [10]): 2.1 ×10⁵ /M
CCN1C(=O)c2cccc3c(NCCNCCN(C)C)ccc(c23)C1=O,86.7%,17 µM,> 50 µM,> 100 µM,31.4 µM,> 100 µM,> 100 µM,24.3 µM,inactive,> 100 µM,> 50 µM,46700 µM,–,–
CN(C)CCNCCNc1ccc2c3c(cccc13)C(=O)N(C)C2=O,97.1%,7.8 µM,> 50 µM,> 100 µM,24.5 µM,> 100 µM,> 100 µM,7.9 µM,inactive,> 100 µM,13.6 µM,78400 µM,inactive,Kb (DNA [10]): 1.3 ×10⁵ /M
CCCCCCCCN1C(=O)c2cccc3c(NCCNCCN(C)C)ccc(c23)C1=O,99.8%,2.1 µM,> 50 µM,48.9 µM,7.8 µM,18.1 µM,> 100 µM,8.6 µM,inactive,> 50 µM,> 50 µM,264 µM,inactive,inhibition [12]: Active; inhibition at 10 µM [13]: 70%; inhibition at 5 µM [14]: 30%; inhibition (HMEC-1 [15]): Dose-dependent effect; inhibition of growth at 20 µM [16]: 68%; inhibition (HMEC-1 [17]): Dose-dependent effect; inhibition at 5 µM [18]: 55%; inhibition of growth at 40 µM [19]: 99%; inhibition [20]: Active; growth inhibition (GI) (HMEC-1 [21]): inactive; inhibition at 10 µM [22]: 70%; inhibition [23]: Dose-dependent effect; growth inhibition (GI) (HMEC-1 [24]): Dose-dependent effect; inhibition [25]: Active
CCCCCCCCCCCCCCCCN1C(=O)c2cccc3c(NCCNCCN(C)C)ccc(c23)C1=O,97.3%,24.5 µM,> 50 µM,> 100 µM,31.3 µM,> 100 µM,> 50 µM,17.7 µM,inactive,> 50 µM,> 50 µM,16 µM,inactive,–
CCCCN1C(=O)c2cccc3c(NCCNCCN(C)C)ccc(c23)C1=O,90.2%,5.8 µM,> 50 µM,> 100 µM,21.4 µM,> 100 µM,> 100 µM,10.5 µM,inactive,> 100 µM,> 50 µM,15400 µM,–,–
CCCCCCCCCCCCN1C(=O)c2cccc3c(NCCNCCN(C)C)ccc(c23)C1=O,96.6%,1.8 µM,> 50 µM,27.6 µM,19.1 µM,28.8 µM,26.2 µM,6.6 µM,inactive,> 50 µM,> 50 µM,63 µM,–,–
